# Most compounds without a hit are left out; they make up all but 1.5% or so of the library.
# Hep lipid drop = inhibitors of hepatocyte lipid droplet formation, primary screen, imaging, high-throughput imaging, BODIPY stain | AML12 mouse hepatocytes, oleate lipid droplets | inhibition, % at 6.5 µM | 0.4% of 240,000 active;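 active = lipid droplet intensity inhibited by at least 50%, with more than 500 cells counted; inconclusive = wells with under 300 cells, treated as cytotoxic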
#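 Material – AML12 mouse liver cells · Also added – oleate loading, 100 µM · Compound dosing – 6.5 µM single-point dosing · Times – overnight treatment with compound plus oleate · Measured by – fluorescence imaging, 20x objective, two fields per well · Read-out – percent inhibition of filter-corrected integrated lipid droplet intensity per well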
# H9c2 TAG inh = inhibitors of triacylglycerol accumulation, primary screen, cell-based, uHTS, fluorescence, H9c2 | H9c2 cells, Nile Red lipid (TAG) fluorescence; cells loaded with 200 µM oleic acid | inhibition, % at 12.5 µM | 0.66% of 230,000 active;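 active = pattern-corrected inhibition of lipid staining of at least 50% with the nuclear-stain viability signal not falling by more than 50%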
# STAT3 blocker = IL-6 driven STAT3 reporter inhibitors, primary screen, U3A cells, luciferase, luminescence, MLSCN library. IL-6 STAT3-luciferase reporter; host cell line lacks STAT1. inhibition, % at 5.5 µM. 0.89% of 190,000 active. AID 862, 2007;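 active = inhibition above the mean inhibition across all screened compounds plus 3 SD, cut at about 44% in these data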
# Platelet DG rel = inhibitors of platelet dense granule secretion, primary screen, cell-based, MLPCN, human platelets | inhibition, %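 (compounds screened at 7.5 µM in platelet-rich plasma)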 | AID 1663, 2009 | 0.22% of 300,000 active | human platelet-rich plasma, SFLLRN dense granule ATP release, luminescence;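 active = mean replicate score, as percent of positive control, at or above 50; inconclusive = mean below 50 but at least one replicate at or above 50; inactive = mean and every replicate below 50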
# STAT1 inh = STAT1 signaling inhibitors, primary screen, cell-based, HTS, luciferase reporter; NIH 3T3 STAT1-luciferase reporter, IFN-gamma, luminescence; inhibition, % at 5.5 µM; 0.35% of 200,000 active;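 active = inhibition above a set limit, the mean inhibition across all tested compounds plus 3 SD, cut at about 34% in these data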
# PPC-1+TRAIL kill = compounds killing PPC-1 cancer cells with TRAIL present, primary screen, TRAIL potentiator project, ATPLite luminescence, uHTS; PPC-1 cells + TRAIL, ATPLite viability luminescence; cell killing (% activity), % at 4 µM or 5 µM; 0.41% of 220,000 active; AID 1443, 2008;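 active = cell killing above 50% in the first pass at 4 µM, then a duplicate retest at 5 µM averaging 50% or more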
# Hits are given with their value; n = inactive; u = inconclusive; x = no result shown.
SMILES,Hep lipid drop,H9c2 TAG inh,STAT3 blocker,Platelet DG rel,STAT1 inh,PPC-1+TRAIL kill
O=C1NC(=O)/C(=C\c2ccc(OCc3cccc(C(=O)O)c3)c(Cl)c2)N1,n,n,73,n,71,n
COC(=O)Nc1nc(-c2ccccc2)c(C(=O)c2ccccc2)s1,u,65,n,n,n,n
CN(C(=S)NC(=O)C1CCCC1)c1ccccc1,x,n,x,x,x,x
CCCCn1c(N)c(N(C)C(=O)c2c(C)nn(-c3ccccc3)c2C)c(=O)[nH]c1=O,x,n,x,x,x,x
COC(=O)c1ccc(NC(=O)C(=O)c2c[nH]c3ccccc23)cc1,n,x,x,n,x,x
CC1(Oc2ccc(CC#N)cc2)CCN(Cc2ccc(-n3ccnc3)cc2)C1 (stereo unspecified),x,n,x,x,x,x
CCCCn1c(SCn2nnc3ccccc3c2=O)nc2cc(S(N)(=O)=O)ccc21,n,x,n,n,n,n
O=S(=O)(c1cnc(Cl)c(Cl)c1)N1CCc2ccccc21,n,n,x,n,x,80
COC(=O)c1ccccc1NC(=O)Nc1ccc2c(c1)OCO2,n,n,n,74,n,n
O=C(NCc1nnnn1-c1ccc(Cl)cc1)C(=O)c1c[nH]c2ccccc12,x,n,x,x,x,x
CN(C)c1ccc(N=Nc2nc3ccccc3n2C)cc1,n,n,x,182,x,n
Cc1ccsc1C(=O)Nc1nc2ccccc2[nH]1,n,n,x,100,x,n
CC(=O)Nc1ccc(NC(=O)c2nc(S(=O)(=O)Cc3ccccc3)ncc2Cl)cc1,n,x,x,n,x,x
Cc1nn(-c2ccccc2)c(Cl)c1/C=N/NC(=O)c1[nH]ncc1Br,n,x,x,59.6,x,x
Nc1ncnc(N2CCOCC2)n1,x,n,x,x,x,x
Cc1cccc(NC(=O)c2nc[nH]c2C(=O)NCc2ccccc2)c1,x,n,x,x,x,x
CCN(CC)S(=O)(=O)c1ccc(Cl)c(C(=O)Nc2cc(C)nn2-c2ccccc2)c1,n,x,n,n,n,51
COc1ccc2cc(/C=N/NC(=O)c3ccc(CN(c4cccc(Cl)c4Cl)S(C)(=O)=O)cc3)c(Cl)nc2c1,n,x,n,n,n,51
COc1cc(C(=O)Nc2nc(-c3ccc(F)cc3)cs2)ccc1OCC(=O)N1CCOCC1,61,x,n,n,n,n
Cc1ccc(S(=O)(=O)N2C[C@]3(O)C[C@@H]4C(=O)N(c5ccccc5)C(=O)[C@@H]4C[C@]3(OC(=O)NCC3CCCCC3)C2)cc1,x,n,x,x,x,x
CCCSc1ccc2nc(-c3ccccc3)cn2c1,n,x,103,75,79,85
OC1CN=C2C=CC=CN2C1 (stereo unspecified),x,n,n,54,n,n
COc1ccc(Nc2cc3n(c(=O)n2)CCc2cc(OC)c(OC)cc2-3)cc1,n,x,x,61,x,x
COc1cccc(CNC(=O)COC(=O)c2cc([N+](=O)[O-])ccc2N2CCCC2)c1,x,n,x,x,x,x
CCCCS(=O)(=O)/C=C\C1C2C=CC(C2)C1S(=O)(=O)CCCC (stereo unspecified),x,n,n,n,n,n
SMILES,Hep lipid drop,H9c2 TAG inh,STAT3 blocker,Platelet DG rel,STAT1 inh,PPC-1+TRAIL kill
CCCSc1nc(SCC(=O)NCc2ccccc2)c2c3c(sc2n1)COC(C)(C)C3,x,56.2,n,n,n,n
Cc1cccc[n+]1CCCCCCCCCC[n+]1ccccc1C,n,n,n,n,n,x
CCN(c1ccccc1)S(=O)(=O)c1ccc(C(=O)N2CCN(c3ccccc3F)CC2)cc1,x,n,x,x,x,x
COC(=O)c1c(NC(=O)c2ccc([N+](=O)[O-])o2)sc2c1CCN(C(C)C)C2,n,59,x,n,x,x
CC(C)COc1ccc(C(=O)Nc2ccc(NC(=O)c3ccco3)c(Cl)c2)cc1,n,x,n,50,n,n
O=C(N/N=C/c1ccc(F)cc1)c1ccc(OCc2ccccc2)cc1,n,n,x,n,x,n
COc1cccc(NC(=O)C2(C)CCCN(C(C)C)C2)c1 (stereo unspecified),x,n,x,x,x,x
O=C(Nc1ccccn1)c1csc2c1CCCC2,n,n,n,n,n,n
CCN(CC)S(=O)(=O)c1ccc(N2CCOCC2)c(NS(=O)(=O)c2ccc(Cl)s2)c1,x,n,x,x,x,x
O=C(Nc1cccc(NC(=O)c2cccs2)c1)c1ccc([N+](=O)[O-])o1,n,61,x,n,x,n

# Bioassay records deposited in PubChem by several laboratories.
